Key:
EA.hy 926 [1] = test: Antiangiogenic activity in human EA.hy 926 cells measured after 24 hrs by MTT assay; details: EA.hy 926, 24 h
[2] = biological target: Vascular endothelial growth factor receptor 2 (Homo sapiens, UniProt P35968); test: Inhibition of recombinant human N-terminal GST-tagged VEGFR2 (789 to end residues) expressed in baculovirus infected Sf9 insect cells using Poly (4:1 Glu, Tyr) as substrate incubated for 1 hr by ADP-Glo luminescent assay
HEK293 = test: Cytotoxicity against HEK293 cells measured after 24 hrs by MTT assay; type: cell-based; details: human, hek293, 24 h
[3] = biological target: T1, von Hippel-Lindau disease tumor suppressor/Vascular endothelial growth factor receptor 2 (Homo sapiens) (UniProt P35968+P40337); test: Protac activity at VHL/VEGFR2 in human EA.hy 926 cells assessed as induction of VEGFR2 degradation at 40 uM measured after 24 to 48 hrs by Western blot analysis relative to control; type: cell-based; details: time 24-48 hrs
Outline: (§1)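 EA.hy926 cells were exposed to DMSO vehicle or test compound, then lysed in SDS sample buffer and normalized by BCA protein assay. Equal protein amounts were run on SDS-PAGE and transferred to PVDF. Membranes were blocked in 5% milk/TBS-Tween and probed with anti-VEGFR-2 (1:500), with GAPDH (1:10000) as loading control. Detection used HRP secondary and ECL, with densitometric quantification.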

[4] = biological target: T1, von Hippel-Lindau disease tumor suppressor/Vascular endothelial growth factor receptor 2 (Homo sapiens); test: Protac activity at VHL/VEGFR2 in human EA.hy 926 cells assessed as induction of VEGFR2 degradation measured after 24 to 72 hrs by Western blot analysis; type: cell-based; details: time 24-72 hrs; outline: as §1
EA.hy 926 [5] = test: Cell cycle arrest in human EA.hy 926 cells assessed as accumulation at G1 phase at 0.1 uM measured after 72 hrs by propidium iodide staining based flow cytometry (reference value: 59.78%); type: functional
EA.hy 926 [6] = test: Cell cycle arrest in human EA.hy 926 cells assessed as accumulation at G2 phase at 0.1 uM measured after 72 hrs by propidium iodide staining based flow cytometry (reference value: 25.83%); type: functional
EA.hy 926 [7] = test: Cell cycle arrest in human EA.hy 926 cells assessed as accumulation at S phase at 0.1 uM measured after 72 hrs by propidium iodide staining based flow cytometry (reference value: 14.39%); type: functional
EA.hy 926 [8] = test: Cell cycle arrest in human EA.hy 926 cells assessed as accumulation at G1 phase at 1 uM measured after 72 hrs by propidium iodide staining based flow cytometry (reference value: 59.78%); type: functional
EA.hy 926 [9] = test: Cell cycle arrest in human EA.hy 926 cells assessed as accumulation at G2 phase at 1 uM measured after 72 hrs by propidium iodide staining based flow cytometry (reference value: 25.83%); type: functional
EA.hy 926 [10] = test: Cell cycle arrest in human EA.hy 926 cells assessed as accumulation at S phase at 1 uM measured after 72 hrs by propidium iodide staining based flow cytometry (reference value: 14.39%); type: functional
EA.hy 926 [11] = test: Cell cycle arrest in human EA.hy 926 cells assessed as accumulation at G1 phase at 10 uM measured after 72 hrs by propidium iodide staining based flow cytometry (reference value: 59.78%); type: functional
EA.hy 926 [12] = test: Cell cycle arrest in human EA.hy 926 cells assessed as accumulation at G2 phase at 10 uM measured after 72 hrs by propidium iodide staining based flow cytometry (reference value: 25.83%); type: functional
EA.hy 926 [13] = test: Cell cycle arrest in human EA.hy 926 cells assessed as accumulation at S phase at 10 uM measured after 72 hrs by propidium iodide staining based flow cytometry (reference value: 14.39%); type: functional
EA.hy 926 [14] = test: Cell cycle arrest in human EA.hy 926 cells assessed as accumulation at G1 phase at 20 uM measured after 72 hrs by propidium iodide staining based flow cytometry (reference value: 59.78%); type: functional
EA.hy 926 [15] = test: Cell cycle arrest in human EA.hy 926 cells assessed as accumulation at G2 phase at 20 uM measured after 72 hrs by propidium iodide staining based flow cytometry (reference value: 25.83%); type: functional
EA.hy 926 [16] = test: Cell cycle arrest in human EA.hy 926 cells assessed as accumulation at S phase at 20 uM measured after 72 hrs by propidium iodide staining based flow cytometry (reference value: 14.39%); type: functional
EA.hy 926 [17] = test: Cell cycle arrest in human EA.hy 926 cells assessed as accumulation at G1 phase at 40 uM measured after 72 hrs by propidium iodide staining based flow cytometry (reference value: 59.78%); type: functional
EA.hy 926 [18] = test: Cell cycle arrest in human EA.hy 926 cells assessed as accumulation at G2 phase at 40 uM measured after 72 hrs by propidium iodide staining based flow cytometry (reference value: 25.83%); type: functional
EA.hy 926 [19] = test: Cell cycle arrest in human EA.hy 926 cells assessed as accumulation at S phase at 40 uM measured after 72 hrs by propidium iodide staining based flow cytometry (reference value: 14.39%); type: functional
EA.hy 926 [20] = test: Induction of apoptosis in human EA.hy 926 cells measured after 72 hrs by Annexin V-FITC/propidium iodide staining based flow cytometry; type: functional, cell-based
EA.hy 926 [21] = test: Induction of apoptosis in human EA.hy 926 cells assessed as viable cells at 0.1 uM measured after 72 hrs by Annexin V-FITC/propidium iodide staining based flow cytometry (reference value: 88.6%); type: functional; details: read-out: Activity
EA.hy 926 [22] = test: Induction of apoptosis in human EA.hy 926 cells assessed as early apoptotic cells at 0.1 uM measured after 72 hrs by Annexin V-FITC/propidium iodide staining based flow cytometry (reference value: 3.4%); type: functional
EA.hy 926 [23] = test: Induction of apoptosis in human EA.hy 926 cells assessed as necrotic cells at 0.1 uM measured after 72 hrs by Annexin V-FITC/propidium iodide staining based flow cytometry (reference value: 2.65%); type: functional
EA.hy 926 [24] = test: Induction of apoptosis in human EA.hy 926 cells assessed as viable cells at 1 uM measured after 72 hrs by Annexin V-FITC/propidium iodide staining based flow cytometry (reference value: 88.6%); type: functional; details: read-out: Activity
EA.hy 926 [25] = test: Induction of apoptosis in human EA.hy 926 cells assessed as early apoptotic cells at 1 uM measured after 72 hrs by Annexin V-FITC/propidium iodide staining based flow cytometry (reference value: 3.4%); type: functional
EA.hy 926 [26] = test: Induction of apoptosis in human EA.hy 926 cells assessed as necrotic cells at 1 uM measured after 72 hrs by Annexin V-FITC/propidium iodide staining based flow cytometry (reference value: 2.65%); type: functional
EA.hy 926 [27] = test: Induction of apoptosis in human EA.hy 926 cells assessed as viable cells at 10 uM measured after 72 hrs by Annexin V-FITC/propidium iodide staining based flow cytometry (reference value: 88.6%); type: functional; details: read-out: Activity
EA.hy 926 [28] = test: Induction of apoptosis in human EA.hy 926 cells assessed as early apoptotic cells at 10 uM measured after 72 hrs by Annexin V-FITC/propidium iodide staining based flow cytometry (reference value: 3.4%); type: functional
EA.hy 926 [29] = test: Induction of apoptosis in human EA.hy 926 cells assessed as necrotic cells at 10 uM measured after 72 hrs by Annexin V-FITC/propidium iodide staining based flow cytometry (reference value: 2.65%); type: functional
EA.hy 926 [30] = test: Induction of apoptosis in human EA.hy 926 cells assessed as viable cells at 20 uM measured after 72 hrs by Annexin V-FITC/propidium iodide staining based flow cytometry (reference value: 88.6%); type: functional; details: read-out: Activity
EA.hy 926 [31] = test: Induction of apoptosis in human EA.hy 926 cells assessed as early apoptotic cells at 20 uM measured after 72 hrs by Annexin V-FITC/propidium iodide staining based flow cytometry (reference value: 3.4%); type: functional
EA.hy 926 [32] = test: Induction of apoptosis in human EA.hy 926 cells assessed as necrotic cells at 20 uM measured after 72 hrs by Annexin V-FITC/propidium iodide staining based flow cytometry (reference value: 2.65%); type: functional
EA.hy 926 [33] = test: Induction of apoptosis in human EA.hy 926 cells assessed as viable cells at 40 uM measured after 72 hrs by Annexin V-FITC/propidium iodide staining based flow cytometry (reference value: 88.6%); type: functional; details: read-out: Activity
EA.hy 926 [34] = test: Induction of apoptosis in human EA.hy 926 cells assessed as early apoptotic cells at 40 uM measured after 72 hrs by Annexin V-FITC/propidium iodide staining based flow cytometry (reference value: 3.4%); type: functional
EA.hy 926 [35] = test: Induction of apoptosis in human EA.hy 926 cells assessed as necrotic cells at 40 uM measured after 72 hrs by Annexin V-FITC/propidium iodide staining based flow cytometry (reference value: 2.65%); type: functional
EA.hy 926 [36] = test: Induction of apoptosis in human EA.hy 926 cells assessed as late apoptotic cells at 1 uM measured after 72 hrs by Annexin V-FITC/propidium iodide staining based flow cytometry (reference value: 5.34%)
EA.hy 926 [37] = test: Induction of apoptosis in human EA.hy 926 cells assessed as late apoptotic cells at 10 uM measured after 72 hrs by Annexin V-FITC/propidium iodide staining based flow cytometry (reference value: 5.34%)
EA.hy 926 [38] = test: Induction of apoptosis in human EA.hy 926 cells assessed as late apoptotic cells at 20 uM measured after 72 hrs by Annexin V-FITC/propidium iodide staining based flow cytometry (reference value: 5.34%)
EA.hy 926 [39] = test: Induction of apoptosis in human EA.hy 926 cells assessed as late apoptotic cells at 40 uM measured after 72 hrs by Annexin V-FITC/propidium iodide staining based flow cytometry (reference value: 5.34%)
EA.hy 926 [40] = test: Induction of apoptosis in human EA.hy 926 cells assessed as late apoptotic cells at 0.1 uM measured after 72 hrs by Annexin V-FITC/propidium iodide staining based flow cytometry (reference value: 5.34%)

Chain of Vascular endothelial growth factor receptor 2 (P35968 whole entry): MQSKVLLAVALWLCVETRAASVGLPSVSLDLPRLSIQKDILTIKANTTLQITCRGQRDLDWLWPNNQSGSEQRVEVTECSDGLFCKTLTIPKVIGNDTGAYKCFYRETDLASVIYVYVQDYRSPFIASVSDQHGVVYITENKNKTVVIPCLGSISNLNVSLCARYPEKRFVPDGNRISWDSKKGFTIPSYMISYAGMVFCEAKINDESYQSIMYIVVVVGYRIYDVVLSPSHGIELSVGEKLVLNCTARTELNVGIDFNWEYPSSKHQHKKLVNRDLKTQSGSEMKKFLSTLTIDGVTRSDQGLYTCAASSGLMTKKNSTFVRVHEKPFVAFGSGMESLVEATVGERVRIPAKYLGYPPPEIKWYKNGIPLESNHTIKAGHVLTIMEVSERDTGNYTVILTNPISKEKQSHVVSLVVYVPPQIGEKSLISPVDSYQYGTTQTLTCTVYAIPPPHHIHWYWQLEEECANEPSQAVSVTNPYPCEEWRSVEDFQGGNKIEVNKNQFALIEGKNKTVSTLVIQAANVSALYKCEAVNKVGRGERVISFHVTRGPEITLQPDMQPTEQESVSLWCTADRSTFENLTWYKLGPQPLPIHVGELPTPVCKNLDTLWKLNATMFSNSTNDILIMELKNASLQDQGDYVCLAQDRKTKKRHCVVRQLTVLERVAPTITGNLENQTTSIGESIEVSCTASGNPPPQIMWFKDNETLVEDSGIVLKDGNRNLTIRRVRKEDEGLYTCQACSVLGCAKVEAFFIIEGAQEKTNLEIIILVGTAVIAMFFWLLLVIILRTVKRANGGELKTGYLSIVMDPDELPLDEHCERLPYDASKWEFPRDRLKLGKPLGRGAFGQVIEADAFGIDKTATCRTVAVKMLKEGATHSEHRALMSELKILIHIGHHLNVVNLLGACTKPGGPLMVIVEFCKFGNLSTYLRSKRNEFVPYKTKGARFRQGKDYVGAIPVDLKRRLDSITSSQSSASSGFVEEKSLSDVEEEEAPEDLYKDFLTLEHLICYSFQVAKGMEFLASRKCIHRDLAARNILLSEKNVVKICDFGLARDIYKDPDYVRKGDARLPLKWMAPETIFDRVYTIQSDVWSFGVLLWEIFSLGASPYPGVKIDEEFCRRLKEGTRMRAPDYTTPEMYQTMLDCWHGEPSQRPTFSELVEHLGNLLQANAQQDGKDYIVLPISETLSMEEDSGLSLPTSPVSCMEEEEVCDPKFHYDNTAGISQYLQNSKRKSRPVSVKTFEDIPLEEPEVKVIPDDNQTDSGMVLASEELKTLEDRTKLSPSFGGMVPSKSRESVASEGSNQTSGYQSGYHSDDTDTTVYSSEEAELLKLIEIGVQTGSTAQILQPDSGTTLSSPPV
T1 sequence (P35968 20-1356 limits assumed): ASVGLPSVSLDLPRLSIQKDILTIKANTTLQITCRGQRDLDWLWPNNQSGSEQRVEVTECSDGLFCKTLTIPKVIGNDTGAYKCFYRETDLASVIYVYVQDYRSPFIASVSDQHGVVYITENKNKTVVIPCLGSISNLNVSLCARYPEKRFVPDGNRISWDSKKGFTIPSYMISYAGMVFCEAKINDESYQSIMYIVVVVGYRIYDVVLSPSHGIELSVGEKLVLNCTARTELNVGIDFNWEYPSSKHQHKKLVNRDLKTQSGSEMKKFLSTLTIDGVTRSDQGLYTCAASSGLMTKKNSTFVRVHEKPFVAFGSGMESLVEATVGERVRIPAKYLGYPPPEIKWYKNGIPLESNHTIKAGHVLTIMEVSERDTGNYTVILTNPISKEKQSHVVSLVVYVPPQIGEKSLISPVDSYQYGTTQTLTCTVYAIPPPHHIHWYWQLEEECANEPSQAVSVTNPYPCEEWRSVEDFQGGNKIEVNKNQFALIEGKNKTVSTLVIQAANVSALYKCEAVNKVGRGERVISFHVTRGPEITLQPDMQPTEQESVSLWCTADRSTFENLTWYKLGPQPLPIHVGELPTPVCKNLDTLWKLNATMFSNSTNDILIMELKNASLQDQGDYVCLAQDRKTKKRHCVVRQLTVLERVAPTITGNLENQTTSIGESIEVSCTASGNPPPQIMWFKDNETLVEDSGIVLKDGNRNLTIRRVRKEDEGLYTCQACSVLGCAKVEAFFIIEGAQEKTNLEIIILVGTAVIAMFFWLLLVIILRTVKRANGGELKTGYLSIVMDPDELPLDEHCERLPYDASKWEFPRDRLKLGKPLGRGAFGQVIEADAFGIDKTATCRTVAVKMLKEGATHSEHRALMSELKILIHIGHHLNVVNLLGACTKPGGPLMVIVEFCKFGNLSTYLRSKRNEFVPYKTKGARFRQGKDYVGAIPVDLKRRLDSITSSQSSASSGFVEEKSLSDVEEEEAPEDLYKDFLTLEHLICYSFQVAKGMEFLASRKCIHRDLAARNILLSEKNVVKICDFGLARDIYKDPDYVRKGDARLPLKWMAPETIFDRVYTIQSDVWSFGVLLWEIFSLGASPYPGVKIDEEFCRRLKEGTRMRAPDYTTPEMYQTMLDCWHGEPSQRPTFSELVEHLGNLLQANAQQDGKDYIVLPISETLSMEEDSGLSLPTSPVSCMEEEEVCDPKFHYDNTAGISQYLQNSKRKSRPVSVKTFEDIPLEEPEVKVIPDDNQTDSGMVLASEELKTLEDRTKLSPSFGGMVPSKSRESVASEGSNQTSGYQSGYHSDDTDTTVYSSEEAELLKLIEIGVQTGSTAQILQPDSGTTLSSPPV
T1 sequence (P40337 whole entry partner): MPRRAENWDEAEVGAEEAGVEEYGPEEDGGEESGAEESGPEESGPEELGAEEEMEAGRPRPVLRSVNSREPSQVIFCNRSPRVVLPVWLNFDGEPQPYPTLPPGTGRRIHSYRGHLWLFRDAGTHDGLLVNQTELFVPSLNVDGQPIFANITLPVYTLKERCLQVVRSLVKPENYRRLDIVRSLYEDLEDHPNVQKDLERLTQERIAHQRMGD

Cc1ccc(F)c(NC(=O)Nc2ccc(-c3cccc4[nH]nc(N)c34)cc2)c1 [LINIFANIB]
IC50 (EA.hy 926 [1]): 2480 nM

Cc1ccc(F)c(NC(=O)Nc2ccc(-c3cccc4c3c(N)nn4C(=O)CCCCCCCCCCCCCCC(=O)N[C@H](C(=O)N3C[C@H](O)C[C@H]3C(=O)NCc3ccc(-c4scnc4C)cc3)C(C)(C)C)cc2)c1
IC50 [2]: 80.4 nM
Activity (HEK293): Non-Toxic

CC(C)c1cccc(NC(=O)Nc2cccc(-c3cccc4[nH]nc(N)c34)c2)c1
IC50 (EA.hy 926 [1]): 51600 nM

Cc1ccc(F)c(NC(=O)Nc2ccc(-c3cccc4c3c(N)nn4C(=O)CCCCCCCCCCC(=O)N[C@H](C(=O)N3C[C@H](O)C[C@H]3C(=O)NCc3ccc(-c4scnc4C)cc3)C(C)(C)C)cc2)c1
IC50 [2]: 209 nM
IC50 (EA.hy 926 [1]): 38600 nM
Activity (HEK293): Non-Toxic
Activity [3]: 60%
Activity [4]: Dose-dependent effect
Activity (EA.hy 926 [5]): 58.89%
Activity (EA.hy 926 [6]): 23.48%
Activity (EA.hy 926 [7]): 17.63%
Activity (EA.hy 926 [8]): 59.22%
Activity (EA.hy 926 [9]): 25.79%
Activity (EA.hy 926 [10]): 14.99%
Activity (EA.hy 926 [11]): 60.14%
Activity (EA.hy 926 [12]): 24.49%
Activity (EA.hy 926 [13]): 15.36%
Activity (EA.hy 926 [14]): 40.7%
Activity (EA.hy 926 [15]): 24.92%
Activity (EA.hy 926 [16]): 34.38%
Activity (EA.hy 926 [17]): 25.98%
Activity (EA.hy 926 [18]): 30.4%
Activity (EA.hy 926 [19]): 43.62%
Activity (EA.hy 926 [20]): Dose-dependent effect
viability at 0.1 µM (EA.hy 926 [21]): 86.7%
Activity (EA.hy 926 [22]): 4.21%
Activity (EA.hy 926 [23]): 2.16%
viability at 1 µM (EA.hy 926 [24]): 81.6%
Activity (EA.hy 926 [25]): 5.96%
Activity (EA.hy 926 [26]): 4.12%
viability at 10 µM (EA.hy 926 [27]): 70.2%
Activity (EA.hy 926 [28]): 12.1%
Activity (EA.hy 926 [29]): 2.15%
viability at 20 µM (EA.hy 926 [30]): 31.5%
Activity (EA.hy 926 [31]): 18.2%
Activity (EA.hy 926 [32]): 1.72%
viability at 40 µM (EA.hy 926 [33]): 8.82%
Activity (EA.hy 926 [34]): 26.4%
Activity (EA.hy 926 [35]): 0.59%
late apoptotic cells % (EA.hy 926 [36]): 8.32%
late apoptotic cells % (EA.hy 926 [37]): 15.6%
late apoptotic cells % (EA.hy 926 [38]): 48.7%
late apoptotic cells % (EA.hy 926 [39]): 64.2%
late apoptotic cells % (EA.hy 926 [40]): 6.94%

Source: ChEMBL document CHEMBL4765413, “Discovery of novel anti-angiogenesis agents. Part 11: Development of PROTACs based on active molecules with potency of promoting vascular normalization” (Eur J Med Chem, 2020)
